# Screening results from PubChem.
# The full list was thinned out, with hits kept by preference.
# CHOP inh = inhibitors of CHOP induction in ER stress response; CHO-K1 CHOP-promoter luciferase, tunicamycin-induced, 15-18 h; inhibition, % at 10 µM; 220,000 tested, 3.8% active; AID 2732;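 active = compounds that reduced the stress-induced luciferase reporter signal by more than about 70% of percent inhibition, limit read from the data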;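 note: 0% = tunicamycin plus vehicle and 100% = wells without tunicamycin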
# CHOP UPR activ = activators of apoptotic arm of unfolded protein response (CHOP) | activation, % at 10 µM | AID 449763 | 330,000 tested, 0.34% active | CHO-CHOP luciferase reporter, UPR activation, luminescence; percent of tunicamycin response over DMSO baseline;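 active = at 10 µM dose, activation of 40% or more, normalized to positive control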;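 note: 100% = tunicamycin at 10 µg/mL and 0% = DMSO alone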
#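 Test system: CHO-CHOP cells, stable luciferase reporter of PERK-eIF2a-CHOP signalling | Quantity: 500 CHO-CHOP cells per well | Buffer or medium: F12 plus 10% serum | Compound dosing: 10 µM single point, 0.5% DMSO | Schedule: 6 h compound treatment, 37 °C | Signal: Luciferase luminescence | Control set: Tunicamycin high control, DMSO low control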
# UPR XBP1 act = activators of adaptive arm of unfolded protein response (XBP1); CHO-XBP1 luciferase reporter, IRE1-XBP1 UPR activation, luminescence; percent of tunicamycin response, DMSO as zero; activation, % at 20 µM; 330,000 tested, 0.33% active;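 active = versus positive control, 20 µM dose yields 30% or more activation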;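 note: 100% = tunicamycin at 10 µg/mL and 0% = DMSO only wells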
#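 Material: CHO cell line with stable XBP1 luciferase reporter; buffer or medium: F12 medium containing 10% fetal bovine serum; compound: single point, 20 µM final compound, 1% DMSO; incubation: 6 h treatment, 37 °C; measured by: glow luminescence from Steady-Glo reagent; evaluation: activation, % of tunicamycin; control set: tunicamycin high, DMSO low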
# Bfl-1 A1 inh = inhibitors of the anti-apoptotic protein A1, read as caspase activation; MEF A1-2A-BIM cells, Caspase-Glo 3/7 luminescence, 3 h; percent of clofoctol response, vehicle zero; caspase activation, % (concentration not given with the values); 330,000 tested, 0.066% active;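 active = over half of replicate activation scores above 10%, or exactly half above 10 with the replicate mean above 10; inconclusive = replicate mean below 10 yet half the replicates above 10; inactive = over half of replicates below 10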
# CHOP inh conf = confirmation of CHOP induction inhibitors. shares compounds with CHOP inh. CHO-CHOP promoter luciferase reporter, tunicamycin-induced, luminescence. inhibition, % at 10 µM. 2,100 tested, 45% active;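 active = mean of three repeat readings of reporter signal inhibition above a set limit, cut at about 70% in these data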;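 note: 0% = tunicamycin plus vehicle and 100% = wells lacking tunicamycin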
# CHOP UPR conf = confirmation of apoptotic unfolded protein response (CHOP) activators. shares compounds with CHOP UPR activ. CHO-CHOP cells, CHOP-luciferase reporter luminescence; percent of tunicamycin response, DMSO as zero. activation, % at 10 µM. 1,000 tested, 64% active; in the data active = activation above about 33%;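 note: 0% = DMSO wells and 100% = tunicamycin 10 µg/mL wells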
# The depositor's hits bear a star; ? = inconclusive; / = no result shown.
SMILES,CHOP inh,CHOP UPR activ,UPR XBP1 act,Bfl-1 A1 inh,CHOP inh conf,others
O=C1NC(=S)NC(=O)C1=Cc1cccn1-c1ccc(O)cc1,107*,/,/,/,-267,
OC(c1ccccc1)(c1ccccc1)C1CN2CCC1CC2 (stereo not drawn),2,-1,0,0,/,
CCCCn1c(=O)c(C(=O)Nc2cnccn2)c(O)c2ccccc21,99*,13,3,-1,93*,
O=C1NC(=O)N(c2ccccc2)C(=O)/C1=C/c1ccc(Sc2ccccc2)o1,104*,/,/,-1,-26,
CCOC(=O)c1c(-n2c(C)cc(C=C3C(=O)NC(=S)NC3=O)c2C)sc2c1CCCC2,107*,185*,4,1,140*,CHOP UPR conf=-11
C=CCN1C(=O)/C(=C/c2ccc(N3CCOCC3)o2)C(=O)NC1=S,-52,2,4,-1,/,
CC1=CC2/C=C(\C)CCC(O)C(O)/C=C/C(=O)C23C(=O)NC(CC(C)C)C3C1C (stereo not drawn),105*,-10,-9,0,125*,
CCN1/C(=C\C=C\C2=[N+](CC)c3ccccc3C2(C)C)C(C)(C)c2ccccc21,103*,46*,3,-3,140*,CHOP UPR conf=24
COc1cc2c(cc1OC)[C@H]1C(=O)c3ccc4c(c3O[C@H]1CO2)C[C@@H](C(C)(C)O)O4,/,2,-2,?,/,
CCCN1CCC[C@@H](c2cccc(C#N)c2)C1,-10,/,/,/,/,
CN1C(=O)N(C)C(=O)C2(Cc3cc(NC(=O)c4ccc(F)cc4)ccc3N3CCCC32)C1=O (stereo not drawn),/,-1,-2,0,/,
C=CCN1C(=O)NC(=O)/C(=C\c2ccc(-c3ccccc3[N+](=O)[O-])o2)C1=O,105*,0,0,0,-36,
CCN1C(=O)/C(=C/c2ccc(N(CC)CC)cc2OC)C(=O)NC1=S,100*,3,2,2,-15,
CC/C(=N\NC(=O)c1ccccc1)c1c(O)n(C2CCCCC2)c(=O)[nH]c1=O,/,0,0,0,/,
NC(=O)CI,-11,/,/,/,/,
CCc1c(C(=O)OC)ncc2[nH]c3cc(OC)c(OC)cc3c12,4,/,/,/,/,
COC(=O)Nc1ccc(N=C(N)N[N+](=O)[O-])cc1,11,-2,2,1,/,
O=c1[nH]c(=O)n(C2CCCCC2)c(O)c1/C=C/C=Nc1ccccc1,100*,1,2,1,36,
C[C@H](Cc1ccc2c(c1)OC(C(=O)O)(C(=O)O)O2)NC[C@H](O)c1cccc(Cl)c1,-11,/,/,/,/,
CC(=O)c1cn(Cc2ccccc2C#N)c2ccccc12,52,1,-1,-1,/,
CC(C)n1c(O)c(C2c3cc(Cl)ccc3Oc3[nH]c(=O)n(C(C)C)c(=O)c32)c(=O)[nH]c1=O (stereo not drawn),107*,/,/,/,62,
CC(C)(C)NCC(O)c1ccccc1Cl (stereo not drawn),33,/,/,/,/,
CCn1cnc2c(Nc3cccc(Cl)c3)nc(N[C@@H]3CCCC[C@@H]3N)nc21,-5,/,/,/,/,
OC(c1ccccc1)(c1ccccc1)C1CCNCC1,108*,2,-4,0,18,
Cc1cc(C(=O)C[N+]23CCN(CC2)CC3)c(C)n1-c1ccc(Br)cc1,8,1,-2,0,/,
SMILES,CHOP inh,CHOP UPR activ,UPR XBP1 act,Bfl-1 A1 inh,CHOP inh conf,others
COc1ccc(N2C(=O)/C(=C/c3cccs3)C(=O)NC2=S)cc1,104*,462*,-7,0,-141,CHOP UPR conf=157*
O=C(COc1ccc(Cl)cc1)N1CCN(C2CCCC2)CC1,/,-2,-4,0,/,
C=C(C=O)CC1CC(O)[C@]2(C)OC3CC4OC5C[C@]6(C)O[C@]7(C)CCC8OC9C[C@]%10(C)OC%11C(C)=CC(=O)OC%11CC%10OC9C[C@@H](C)C8OC7CC6O[C@]5(C)CC5OC5C4OC3CC2O1 (stereo partly drawn),105*,-9,-8,1,127*,
Cc1ccc(NP(=O)(Oc2ccccc2F)Oc2ccccc2F)cc1C,30,/,/,0,/,
CCOc1ccc(N=Cc2c(O)n(C(C)(C)C)c(=O)[nH]c2=O)cc1,99*,-1,1,0,127*,
C[C@H]1O[C@H]1P(=O)(O)O,0,0,-9,/,/,
Cc1ccc(NC(=O)CN2C(=O)CN=C(c3ccccc3)c3cc(Cl)ccc32)cc1,107*,0,-2,/,34,
COc1ccc(-n2nc(C(F)(F)F)cc2-c2ccc(Cl)cc2)cc1,-8,/,/,/,/,
CCOC(=O)c1c(NC(=O)c2c(N)n(CCCOC)c3nc4ccccc4nc23)sc2c1CCCC2,27,1,-3,0,/,
COc1ccc2c(c1)CC1(CN2C)C(=O)NC(=O)N(CCc2ccccc2)C1=O (stereo not drawn),12,-1,0,0,/,
CC(C)C(=O)Nc1ccc(S(=O)(=O)N2CC3CC(C2)c2cccc(=O)n2C3)cc1 (stereo not drawn),2,-3,-2,0,/,
Cn1cccc1/C=C1/C(=O)NC(=O)N(C(C)(C)C)C1=O,-5,1,1,0,/,
CCCCCn1c(=O)c(C(=O)Nc2nc3ccccc3[nH]2)c(O)c2ccccc21,98*,16,16,1,109*,
CN1C(=O)CCS(=O)(=O)C1c1ccc(Cl)cc1 (stereo not drawn),-3,/,/,/,/,
CCCCCCCSc1cc(OC)c(CCNC)cc1OC,100*,-2,6,0,3,
COCCCn1c(N)c(C(=O)NCCC(C)C)c2nc3ccccc3nc21,99*,-2,3,1,99*,
CCCCCCOC(=O)c1ccccc1N,97*,7,4,0,103*,
Cc1ccc(/C=C2\C(=O)NC(=S)N(c3ccc(F)cc3)C2=O)s1,103*,393*,-8,0,-158,CHOP UPR conf=17
CCCCCSc1cc(OC)c(CCNC)cc1OC,17,1,0,0,/,
CC(=O)[C@H]1CCC2C3CC[C@H]4C[C@H](O)CC[C@]4(C)C3CC[C@@]21C (stereo partly drawn),-1,/,/,/,/,
O=C1NC(=O)N(Cc2ccco2)C(=O)/C1=C/c1ccc(-c2cccc([N+](=O)[O-])c2)o1,98*,29,12,0,-104,
COc1cccc(NP(=O)(Oc2ccc(Cl)cc2)Oc2ccc(Cl)cc2)c1,55,0,-2,-1,/,
C=CCn1c(O)c(C(C)=NCCN2CCOCC2)c(=O)[nH]c1=O,23,-1,1,?,/,
NC(N)=N/N=C/c1cn(-c2ccccc2)nc1-c1cccs1,106*,9,16,0,98*,
